# From ChEMBL document CHEMBL3351861, “New synthetic sulfone derivatives inhibit growth, adhesion and the leucine arylamidase APE2 gene expression of Candida albicans in vitro” (2015)
# Legend:
# Candida albicans [1] = assay: Inhibition of cell adhesion of compound pre-treated Candida albicans CAI4 expressing delta-efg1 gene to human Caco2 cells assessed as cell adhesion level at 8 ug/ml pre-incubated for 18 hrs by colony counting method (reference value: 2.1 +/- 3.52%); assay type: functional, Caco-2; parameters: scale not given: the % may be the effect or the level left
# Candida albicans [2] = assay: Antifungal activity against Candida albicans CAI4 expressing delta-cph1/delta-efg1 gene assessed as growth inhibition at 0.5 ug/ml by CLSI M27-A3 method; assay type: functional; settings: read-out: GI
# In short: (§1)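 CLSI M27-A3 broth microdilution in RPMI, read after 48 h. Strains pre-grown 18 h in YEPD at 30°C. Final inoculum 0.5×10^2–2.5×10^3 cells/ml. Two-fold dilutions in RPMI came from a 1600 µg/ml stock in water with 9% DMSO; final DMSO was 0.09%. OD405 read, % inhibition = 100 − (CTW−SCW)/(GCW−SCW). Triplicate on three occasions, mean±SD.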
# Candida albicans [3] = assay: Antifungal activity against Candida albicans 90028 assessed as growth inhibition at 0.25 ug/ml by CLSI M27-A3 method; assay type: functional; settings: read-out: GI; in short: as §1
# Candida albicans [4] = assay: Antifungal activity against Candida albicans CAI4 expressing delta-cph1/delta-efg1 (EFG1) gene assessed as growth inhibition at 4 ug/ml by CLSI M27-A3 method; assay type: functional; settings: read-out: GI; in short: as §1
# Candida albicans [5] = assay: Antifungal activity against Candida albicans CAI4 expressing delta-cph1 gene assessed as growth inhibition at 0.5 ug/ml by CLSI M27-A3 method; assay type: functional; settings: read-out: GI; in short: as §1
# Candida albicans [6] = assay: Antifungal activity against Candida albicans CAI4 expressing delta-cph1/delta-efg1 gene assessed as growth inhibition at 0.25 ug/ml by CLSI M27-A3 method; assay type: functional; settings: read-out: GI; in short: as §1
# Candida albicans [7] = assay: Inhibition of cell adhesion of compound pre-treated Candida albicans 90028 to human Caco2 cells assessed as cell adhesion level at 16 ug/ml pre-incubated for 18 hrs by colony counting method (reference value: 1.58 +/- 0.67%); assay type: functional, Caco-2; parameters: scale not given: the % may be the effect or the level left
# Candida albicans [8] = assay: Antifungal activity against Candida albicans 90028 assessed as growth inhibition at 16 ug/ml by CLSI M27-A3 method; assay type: functional; settings: read-out: GI; in short: as §1
# Candida albicans [9] = assay: Antifungal activity against Candida albicans 90028 assessed as growth inhibition at 8 ug/ml by CLSI M27-A3 method; assay type: functional; settings: read-out: GI; in short: as §1
# Candida albicans [10] = assay: Antifungal activity against Candida albicans CAI4 expressing delta-efg1 gene assessed as growth inhibition at 8 ug/ml by CLSI M27-A3 method; assay type: functional; settings: read-out: GI
# In short: (§2)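 CLSI M27-A3 broth microdilution in RPMI. Final inoculum 0.5×10^2 to 2.5×10^3 cells/ml. Seven two-fold concentrations from 0.25 to 16 µg/ml, with DMSO held at 0.09% (v/v) in all wells. Compound-free growth controls and sterility controls are run for each strain. […] Triplicate on three occasions.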
# Candida albicans [11] = assay: Inhibition of cell adhesion of compound pre-treated Candida albicans CAI4 expressing delta-efg1/delta-cph1 gene to human Caco2 cells assessed as cell adhesion level at 16 ug/ml pre-incubated for 18 hrs by colony counting method (reference value: 1.22 +/- 0.78%); assay type: functional, Caco-2; parameters: scale not given: the % may be the effect or the level left
# Candida albicans [12] = assay: Antifungal activity against Candida albicans CAI4 expressing delta-efg1 (EFG1) gene assessed as growth inhibition at by CLSI M27-A3 method; assay type: functional
# Candida albicans [13] = assay: Antifungal activity against Candida albicans CAI4 expressing delta-cph1/delta-efg1 (EFG1) gene assessed as growth inhibition at 16 ug/ml by CLSI M27-A3 method; assay type: functional; settings: read-out: GI; in short: as §1
# Candida albicans [14] = assay: Antifungal activity against Candida albicans CAI4 expressing delta-cph1 (CPH1) gene assessed as growth inhibition at 16 ug/ml by CLSI M27-A3 method; assay type: functional; settings: read-out: GI; in short: as §1
# Candida albicans [15] = assay: Antifungal activity against Candida albicans CAI4 expressing delta-efg1 (EFG1) gene assessed as growth inhibition at 0.25 ug/ml by CLSI M27-A3 method; assay type: functional; settings: read-out: GI; in short: as §1
# Candida albicans [16] = assay: Antifungal activity against Candida albicans CAI4 expressing delta-cph1/delta-efg1 (EFG1) gene assessed as growth inhibition at 2 ug/ml by CLSI M27-A3 method; assay type: functional; settings: read-out: GI; in short: as §1
# Candida albicans [17] = assay: Antifungal activity against Candida albicans CAI4 expressing delta-efg1 gene assessed as growth inhibition at by CLSI M27-A3 method; assay type: functional; in short: as §2
# Candida albicans [18] = assay: Antifungal activity against Candida albicans CAI4 expressing delta-cph1/delta-efg1 gene assessed as growth inhibition at by CLSI M27-A3 method; assay type: functional
# Candida albicans [19] = assay: Antifungal activity against Candida albicans CAI4 expressing delta-efg1 (EFG1) gene assessed as growth inhibition at 1 ug/ml by CLSI M27-A3 method; assay type: functional; settings: read-out: GI; in short: as §1
# Candida albicans [20] = assay: Antifungal activity against Candida albicans 90028 assessed as growth inhibition at 0.5 ug/ml by CLSI M27-A3 method; assay type: functional; settings: read-out: GI; in short: as §1
# Candida albicans [21] = assay: Antifungal activity against Candida albicans CAI4 expressing delta-efg1 (EFG1) gene assessed as growth inhibition at 8 ug/ml by CLSI M27-A3 method; assay type: functional; settings: read-out: GI; in short: as §1
# Candida albicans [22] = assay: Antifungal activity against Candida albicans CAI4 expressing delta-efg1 gene assessed as growth inhibition at 0.5 ug/ml by CLSI M27-A3 method; assay type: functional; settings: read-out: GI; in short: as §1
# Candida albicans [23] = assay: Antifungal activity against Candida albicans CAI4 expressing delta-efg1 (EFG1) gene assessed as growth inhibition at 2 ug/ml by CLSI M27-A3 method; assay type: functional; settings: read-out: GI; in short: as §1
# Candida albicans [24] = assay: Inhibition of cell adhesion of compound pre-treated Candida albicans CAI4 expressing delta-cph1 (CPH1) gene to human Caco2 cells assessed as cell adhesion level at 4 ug/ml pre-incubated for 18 hrs by colony counting method (reference value: 5.37 +/- 12.4%); assay type: functional, Caco-2; parameters: scale not given: the % may be the effect or the level left
# Candida albicans [25] = assay: Antifungal activity against Candida albicans CAI4 expressing delta-cph1 (CPH1) gene assessed as growth inhibition at 1 ug/ml by CLSI M27-A3 method; assay type: functional; settings: read-out: GI; in short: as §1
# Candida albicans [26] = assay: Inhibition of cell adhesion of compound pre-treated Candida albicans CAI4 expressing delta-efg1/delta-cph1 gene to human Caco2 cells assessed as cell adhesion level at 2 ug/ml pre-incubated for 18 hrs by colony counting method (reference value: 1.22 +/- 0.78%); assay type: functional, Caco-2; parameters: scale not given: the % may be the effect or the level left
# Candida albicans [27] = assay: Antifungal activity against Candida albicans CAI4 expressing delta-cph1 (CPH1) gene assessed as growth inhibition at 2 ug/ml by CLSI M27-A3 method; assay type: functional; settings: read-out: GI; in short: as §1
# Candida albicans [28] = assay: Antifungal activity against Candida albicans CAI4 expressing delta-cph1/delta-efg1 (EFG1) gene assessed as growth inhibition at 0.5 ug/ml by CLSI M27-A3 method; assay type: functional; settings: read-out: GI; in short: as §1
# Candida albicans [29] = assay: Inhibition of cell adhesion of compound pre-treated Candida albicans CAI4 expressing delta-efg1 gene to human Caco2 cells assessed as cell adhesion level at 2 ug/ml pre-incubated for 18 hrs by colony counting method (reference value: 2.1 +/- 3.52%); assay type: functional, Caco-2; parameters: scale not given: the % may be the effect or the level left
# Candida albicans [30] = assay: Antifungal activity against Candida albicans CAI4 expressing delta-efg1 (EFG1) gene assessed as growth inhibition at 4 ug/ml by CLSI M27-A3 method; assay type: functional; settings: read-out: GI; in short: as §1
# Candida albicans [31] = assay: Antifungal activity against Candida albicans CAI4 expressing delta-cph1/delta-efg1 gene assessed as growth inhibition at 1 ug/ml by CLSI M27-A3 method; assay type: functional; settings: read-out: GI; in short: as §1
# Candida albicans [32] = assay: Inhibition of cell adhesion of compound pre-treated Candida albicans CAI4 expressing delta-cph1 (CPH1) gene to human Caco2 cells assessed as cell adhesion level at 8 ug/ml pre-incubated for 18 hrs by colony counting method (reference value: 5.37 +/- 12.4%); assay type: functional, Caco-2; parameters: scale not given: the % may be the effect or the level left
SMILES,Activity (Candida albicans [1]),inhibition of growth at 0.5 µg/mL (Candida albicans [2]),inhibition of growth at 0.25 µg/mL (Candida albicans [3]),inhibition of growth at 4 µg/mL (Candida albicans [4]),inhibition of growth at 0.5 µg/mL (Candida albicans [5]),inhibition of growth at 0.25 µg/mL (Candida albicans [6]),Activity (Candida albicans [7]),inhibition of growth at 16 µg/mL (Candida albicans [8]),inhibition of growth at 8 µg/mL (Candida albicans [9]),inhibition of growth at 8 µg/mL (Candida albicans [10]),Activity (Candida albicans [11]),MIC90 (Candida albicans [12]),inhibition of growth at 16 µg/mL (Candida albicans [13]),inhibition of growth at 16 µg/mL (Candida albicans [14]),inhibition of growth at 0.25 µg/mL (Candida albicans [15]),inhibition of growth at 2 µg/mL (Candida albicans [16]),MIC90 (Candida albicans [17]),MIC90 (Candida albicans [18]),inhibition of growth at 1 µg/mL (Candida albicans [19]),inhibition of growth at 0.5 µg/mL (Candida albicans [20]),also measured
NNc1ccc(S(=O)(=O)C(Cl)(Br)Br)cc1[N+](=O)[O-],0.63%,97%,17%,99.1%,96.6%,70%,1.6%,100%,100%,100%,2.25%,4 µg/mL,100%,99.8%,98.6%,99.3%,4 µg/mL,4 µg/mL,98.8%,81.8%,inhibition of growth at 8 µg/mL (Candida albicans [21]): 99.8%; inhibition of growth at 0.5 µg/mL (Candida albicans [22]): 97.9%; inhibition of growth at 2 µg/mL (Candida albicans [23]): 99.1%; Activity (Candida albicans [24]): 0.76%; inhibition of growth at 1 µg/mL (Candida albicans [25]): 98.8%; Activity (Candida albicans [26]): 2.94%; inhibition of growth at 2 µg/mL (Candida albicans [27]): 99.3%; inhibition of growth at 0.5 µg/mL (Candida albicans [28]): 98.8%; Activity (Candida albicans [29]): 1.32%; inhibition of growth at 4 µg/mL (Candida albicans [30]): 99.3%; inhibition of growth at 1 µg/mL (Candida albicans [31]): 100%; Activity (Candida albicans [32]): 0.9%
O=[N+]([O-])c1cc(S(=O)(=O)C(Cl)(Cl)Br)ccc1Cl,0.49%,98.6%,98.6%,99.5%,97.4%,98.3%,0.68%,99.6%,99.5%,99.5%,0.43%,16 µg/mL,99.8%,99.8%,99%,99.3%,16 µg/mL,16 µg/mL,99.2%,98.7%,inhibition of growth at 8 µg/mL (Candida albicans [21]): 99.4%; inhibition of growth at 0.5 µg/mL (Candida albicans [22]): 98.7%; inhibition of growth at 2 µg/mL (Candida albicans [23]): 99.3%; Activity (Candida albicans [24]): 1.39%; inhibition of growth at 1 µg/mL (Candida albicans [25]): 98.7%; Activity (Candida albicans [26]): 0.78%; inhibition of growth at 2 µg/mL (Candida albicans [27]): 99.2%; inhibition of growth at 0.5 µg/mL (Candida albicans [28]): 98.8%; Activity (Candida albicans [29]): 0.9%; inhibition of growth at 4 µg/mL (Candida albicans [30]): 99.3%; inhibition of growth at 1 µg/mL (Candida albicans [31]): 98.8%; Activity (Candida albicans [32]): 2.78%
